Assay results pooled from the literature.
BRD9: Bromodomain-containing protein 9 (BRD9, Homo sapiens, UniProt Q9H8M2)

CCN1/C(=C/C(C)=O)Sc2ccc(F)cc21
inhibition (D(1B) dopamine receptor (DRD5, Homo sapiens, UniProt P21918); ligand displacement; radioligand; 10 µM): 2.77%

CCCCC(=O)Nc1ccc(-c2ccc3ncn(CCC)c(=O)c3c2)cn1
remaining binding (Bone morphogenetic protein receptor type-1A (BMPR1A, Homo sapiens, UniProt P36894); binding; competition with immobilised ligand; 0.5 µM): 84%

COc1cc(C(C)O)c(OC)cc1-c1cc(C(C)=O)n2ccccc12 (stereo not shown)
ΔTm (BRD9; thermal stability; DSF; 200 µM): 9.9 °C

Cc1cc(O)c(-c2ccc([C@@H](C)CN(C)C)cc2)c2c1[nH]c(=O)c1sccc12
inhibition (G protein-coupled receptor kinase 5 (GRK5, Homo sapiens, UniProt P34947); enzyme activity; inhibitor; 0.1 µM): -6.65%

COc1cc(-c2cc(C(C)=O)n3ccccc23)c(OC)cc1C=O
ΔTm (BRD9; thermal stability; DSF; 200 µM): 8.3 °C

Cc1ncc(-c2cc3cc(-c4c(C)ccc(O)c4C)cnc3[nH]2)cn1
inhibition (Membrane-associated tyrosine- and threonine-specific cdc2-inhibitory kinase (PKMYT1, Homo sapiens, UniProt Q99640); cell-free assay; TR-FRET; 10 µM): 101%

C1=C/COCc2cc(ccc2OCCN2CCCC2)Nc2nccc(n2)-c2cccc(c2)COC/1
remaining binding (Activin receptor type-2A (ACVR2A, Homo sapiens, UniProt P27037); binding; 0.1 µM): 83%

COc1cc(-c2cc(C(C)=O)n3ccccc23)c(OC)cc1CN(C)C
ΔTm (BRD9; thermal stability; DSF; 200 µM): 12.5 °C

NC/C(=C\F)COc1cccc(Cn2c(=S)[nH]c(=O)c3[nH]cnc32)c1
inhibition (Histamine H3 receptor (HRH3, Homo sapiens, UniProt Q9Y5N1); ligand displacement; radioligand; 10 µM): < 50%

COc1ccc2oc(-c3ccc4nc(N)oc4c3)c/c(=N\c3ccccc3NC(=O)CCN)c2c1
remaining binding (Serine/threonine-protein kinase 35 (STK35, Homo sapiens, UniProt Q8TDR2); binding; 1 µM): 104%
